Results from ChEMBL document CHEMBL1275252, “First survey of metallo-beta-lactamases in clinical isolates of Pseudomonas aeruginosa in a German university hospital” (2010).
In brackets after ≈: the same amount, converted by molar mass.

Legend:
Type in all cases: functional
[1] = system: Pseudomonas aeruginosa; assay: Antimicrobial activity against Pseudomonas aeruginosa PA431 expressing IMP-1 beta-lactamase
Method in brief: (§1)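 Well-characterized MBL-producing control strains from earlier studies: nine P. aeruginosa and one A. baumannii. MIC was read in μg/ml and used to set screening breakpoints for MBL producers.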

[2] = system: Pseudomonas aeruginosa; assay: Antimicrobial activity against Pseudomonas aeruginosa PA552 expressing IMP-1 beta-lactamase; method in brief: as §1
[3] = system: Pseudomonas aeruginosa; assay: Antimicrobial activity against Pseudomonas aeruginosa PA386 expressing IMP-13 beta-lactamase; method in brief: as §1
[4] = system: Pseudomonas aeruginosa; assay: Antimicrobial activity against Pseudomonas aeruginosa PA550 expressing VIM-1 beta-lactamase; method in brief: as §1
[5] = system: Pseudomonas aeruginosa; assay: Antimicrobial activity against Pseudomonas aeruginosa PA373 expressing VIM-2 beta-lactamase; method in brief: as §1
[6] = system: Pseudomonas aeruginosa; assay: Antimicrobial activity against Pseudomonas aeruginosa PA399 expressing VIM-2 beta-lactamase; method in brief: as §1
[7] = system: Pseudomonas aeruginosa; assay: Antimicrobial activity against Pseudomonas aeruginosa PA430 expressing VIM-4 beta-lactamase; method in brief: as §1
[8] = system: Pseudomonas aeruginosa; assay: Antimicrobial activity against Pseudomonas aeruginosa PA554 expressing GIM-1 beta-lactamase; method in brief: as §1
[9] = system: Acinetobacter baumannii; assay: Antimicrobial activity against Acinetobacter baumannii AB551 expressing SIM-1 beta-lactamase; method in brief: as §1
[10] = system: Pseudomonas aeruginosa; assay: Antimicrobial activity against Pseudomonas aeruginosa PA553 expressing SPM-1 beta-lactamase; method in brief: as §1
[11] = system: Pseudomonas aeruginosa; assay: Antimicrobial activity against metallo-beta-lactamase-negative Pseudomonas aeruginosa isolate PA339
Method in brief: (§2)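 MBL-negative clinical P. aeruginosa isolates with reduced imipenem susceptibility, collected at the study hospital, some from cystic fibrosis patients. Species identity was confirmed by automated Gram-negative identification card. MIC was read in μg/ml.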

[12] = system: Pseudomonas aeruginosa; assay: Antimicrobial activity against metallo-beta-lactamase-negative Pseudomonas aeruginosa isolate PA340; method in brief: as §2
[13] = system: Pseudomonas aeruginosa; assay: Antimicrobial activity against metallo-beta-lactamase-negative Pseudomonas aeruginosa isolate PA341; method in brief: as §2
[14] = system: Pseudomonas aeruginosa; assay: Antimicrobial activity against metallo-beta-lactamase-negative Pseudomonas aeruginosa isolate PA342; method in brief: as §2
[15] = system: Pseudomonas aeruginosa; assay: Antimicrobial activity against metallo-beta-lactamase-negative Pseudomonas aeruginosa isolate PA346; method in brief: as §2
[16] = system: Pseudomonas aeruginosa; assay: Antimicrobial activity against metallo-beta-lactamase-negative Pseudomonas aeruginosa isolate PA349; method in brief: as §2
[17] = system: Pseudomonas aeruginosa; assay: Antimicrobial activity against metallo-beta-lactamase-negative Pseudomonas aeruginosa isolate PA350; method in brief: as §2
[18] = system: Pseudomonas aeruginosa; assay: Antimicrobial activity against metallo-beta-lactamase-negative Pseudomonas aeruginosa isolate PA352; method in brief: as §2
[19] = system: Pseudomonas aeruginosa; assay: Antimicrobial activity against metallo-beta-lactamase-negative Pseudomonas aeruginosa isolate PA355; method in brief: as §2
[20] = system: Pseudomonas aeruginosa; assay: Antimicrobial activity against metallo-beta-lactamase-negative Pseudomonas aeruginosa isolate PA356; method in brief: as §2
[21] = system: Pseudomonas aeruginosa; assay: Antimicrobial activity against metallo-beta-lactamase-negative Pseudomonas aeruginosa isolate PA360; method in brief: as §2
[22] = system: Pseudomonas aeruginosa; assay: Antimicrobial activity against metallo-beta-lactamase-negative Pseudomonas aeruginosa isolate PA361; method in brief: as §2
[23] = system: Pseudomonas aeruginosa; assay: Antimicrobial activity against metallo-beta-lactamase-negative Pseudomonas aeruginosa isolate PA362; method in brief: as §2
[24] = system: Pseudomonas aeruginosa; assay: Antimicrobial activity against metallo-beta-lactamase-negative Pseudomonas aeruginosa isolate PA364; method in brief: as §2
[25] = system: Pseudomonas aeruginosa; assay: Antimicrobial activity against metallo-beta-lactamase-negative Pseudomonas aeruginosa isolate PA368; method in brief: as §2
[26] = system: Pseudomonas aeruginosa; assay: Antimicrobial activity against metallo-beta-lactamase-negative Pseudomonas aeruginosa isolate PA370; method in brief: as §2
[27] = system: Pseudomonas aeruginosa; assay: Antimicrobial activity against metallo-beta-lactamase-negative Pseudomonas aeruginosa isolate PA376
[28] = system: Pseudomonas aeruginosa; assay: Antimicrobial activity against metallo-beta-lactamase-negative Pseudomonas aeruginosa isolate PA377; method in brief: as §2
[29] = system: Pseudomonas aeruginosa; assay: Antimicrobial activity against metallo-beta-lactamase-negative Pseudomonas aeruginosa isolate PA380; method in brief: as §2
[30] = system: Pseudomonas aeruginosa; assay: Antimicrobial activity against metallo-beta-lactamase-negative Pseudomonas aeruginosa isolate PA381; method in brief: as §2
[31] = system: Pseudomonas aeruginosa; assay: Antimicrobial activity against metallo-beta-lactamase-negative Pseudomonas aeruginosa isolate PA382; method in brief: as §2
[32] = system: Pseudomonas aeruginosa; assay: Antimicrobial activity against metallo-beta-lactamase-negative Pseudomonas aeruginosa isolate PA395; method in brief: as §2
[33] = system: Pseudomonas aeruginosa; assay: Antimicrobial activity against metallo-beta-lactamase-negative Pseudomonas aeruginosa isolate PA734 isolated from patient with cystic fibrosis; method in brief: as §2
[34] = system: Pseudomonas aeruginosa; assay: Antimicrobial activity against metallo-beta-lactamase-negative Pseudomonas aeruginosa isolate PA736 isolated from patient with cystic fibrosis; method in brief: as §2
[35] = system: Pseudomonas aeruginosa; assay: Antimicrobial activity against metallo-beta-lactamase-negative Pseudomonas aeruginosa isolate PA758 isolated from patient with cystic fibrosis; method in brief: as §2
[36] = system: Pseudomonas aeruginosa; assay: Antimicrobial activity against metallo-beta-lactamase-negative Pseudomonas aeruginosa isolate PA774 isolated from patient with cystic fibrosis; method in brief: as §2
[37] = system: Pseudomonas aeruginosa; assay: Antimicrobial activity against Pseudomonas aeruginosa isolate PA399 expressing VIM-2 beta-lactamase
[38] = system: Pseudomonas aeruginosa; assay: Antimicrobial activity against Pseudomonas aeruginosa isolate PA462 expressing VIM-2 beta-lactamase
[39] = system: Pseudomonas aeruginosa; assay: Antimicrobial activity against Pseudomonas aeruginosa isolate PA465 expressing VIM-2 beta-lactamase
[40] = system: Pseudomonas aeruginosa; assay: Antimicrobial activity against Pseudomonas aeruginosa isolate PA469 expressing VIM-2 beta-lactamase
[41] = system: Pseudomonas aeruginosa; assay: Antimicrobial activity against Pseudomonas aeruginosa isolate PA475 expressing VIM-2 beta-lactamase
[42] = system: Pseudomonas aeruginosa; assay: Antimicrobial activity against Pseudomonas aeruginosa isolate PA477 expressing VIM-2 beta-lactamase
[43] = system: Pseudomonas aeruginosa; assay: Antimicrobial activity against Pseudomonas aeruginosa isolate PA481 expressing VIM-2 beta-lactamase
[44] = system: Pseudomonas aeruginosa; assay: Antimicrobial activity against Pseudomonas aeruginosa isolate PA500 expressing VIM-1 beta-lactamase
[45] = system: Pseudomonas aeruginosa; assay: Antimicrobial activity against Pseudomonas aeruginosa isolate PA510 expressing VIM-2 beta-lactamase
[46] = system: Pseudomonas aeruginosa; assay: Antimicrobial activity against metallo-beta-lactamase-negative Pseudomonas aeruginosa isolate PA459; method in brief: as §2
[47] = system: Pseudomonas aeruginosa; assay: Antimicrobial activity against metallo-beta-lactamase-negative Pseudomonas aeruginosa isolate PA460
[48] = system: Pseudomonas aeruginosa; assay: Antimicrobial activity against metallo-beta-lactamase-negative Pseudomonas aeruginosa isolate PA479
[49] = system: Pseudomonas aeruginosa; assay: Antimicrobial activity against metallo-beta-lactamase-negative Pseudomonas aeruginosa isolate PA483
[50] = system: Pseudomonas aeruginosa; assay: Antimicrobial activity against metallo-beta-lactamase-negative Pseudomonas aeruginosa isolate PA494
[51] = system: Pseudomonas aeruginosa; assay: Antimicrobial activity against metallo-beta-lactamase-negative Pseudomonas aeruginosa isolate PA509
[52] = system: Pseudomonas aeruginosa; assay: Antimicrobial activity against metallo-beta-lactamase-negative Pseudomonas aeruginosa isolate PA507; method in brief: as §2

For `C[C@@H](O)[C@H]1C(=O)N2C(C(=O)O)=C(SCCNC=N)C[C@H]12` [IMIPENEM ANHYDROUS], the MIC [1] was 8 µg/mL (≈ 26.7 µM), the MIC [2] was ≥ 16 µg/mL and the MIC [3] was ≥ 16 µg/mL. The MIC [4] was ≥ 16 µg/mL, the MIC [5] was ≥ 16 µg/mL and the MIC [6] was ≥ 16 µg/mL. For the same compound, the MIC [7] was ≥ 16 µg/mL, the MIC [8] was ≥ 16 µg/mL and the MIC [9] was ≥ 16 µg/mL. The MIC [10] was ≥ 16 µg/mL, the MIC [11] was ≥ 16 µg/mL and the MIC [12] was 8 µg/mL (≈ 26.7 µM). For the same compound, the MIC [13] was ≥ 16 µg/mL, the MIC [14] was ≥ 16 µg/mL and the MIC [15] was ≥ 16 µg/mL. For the same compound, the MIC [16] was ≥ 16 µg/mL, the MIC [17] was ≥ 16 µg/mL and the MIC [18] was ≥ 16 µg/mL. For the same compound, the MIC [19] was ≥ 16 µg/mL, the MIC [20] was ≥ 16 µg/mL and the MIC [21] was 8 µg/mL (≈ 26.7 µM). The MIC [22] was ≥ 16 µg/mL, the MIC [23] was 8 µg/mL (≈ 26.7 µM) and the MIC [24] was 8 µg/mL (≈ 26.7 µM). The MIC [25] was ≥ 16 µg/mL, the MIC [26] was ≥ 16 µg/mL and the MIC [27] was ≥ 16 µg/mL. The MIC [28] was ≥ 16 µg/mL, the MIC [29] was 8 µg/mL (≈ 26.7 µM) and the MIC [30] was ≥ 16 µg/mL. For the same compound, the MIC [31] was ≥ 16 µg/mL, the MIC [32] was ≥ 16 µg/mL and the MIC [33] was ≥ 16 µg/mL. The MIC [34] was 8 µg/mL (≈ 26.7 µM), the MIC [35] was ≥ 16 µg/mL and the MIC [36] was ≥ 16 µg/mL. The MIC [37] was ≥ 16 µg/mL, the MIC [38] was ≥ 16 µg/mL and the MIC [39] was ≥ 16 µg/mL. For the same compound, the MIC [40] was ≥ 16 µg/mL, the MIC [41] was ≥ 16 µg/mL and the MIC [42] was ≥ 16 µg/mL. For the same compound, the MIC [43] was ≥ 16 µg/mL, the MIC [44] was ≥ 16 µg/mL and the MIC [45] was ≥ 16 µg/mL. For the same compound, the MIC [46] was ≥ 16 µg/mL, the MIC [47] was ≥ 16 µg/mL and the MIC [48] was 8 µg/mL (≈ 26.7 µM). For the same compound, the MIC [49] was ≥ 16 µg/mL, the MIC [50] was ≥ 16 µg/mL and the MIC [51] was ≥ 16 µg/mL.

With `NC[C@H]1O[C@H](O[C@H]2[C@H](O)[C@@H](O[C@H]3O[C@H](CO)[C@@H](O)[C@H](N)[C@H]3O)[C@H](N)C[C@@H]2N)[C@H](N)C[C@@H]1O` [TOBRAMYCIN] the MIC [37] was ≥ 16 µg/mL, the MIC [38] was ≥ 16 µg/mL and the MIC [39] was ≤ 1 µg/mL. The MIC [40] was ≥ 16 µg/mL, the MIC [41] was ≥ 16 µg/mL and the MIC [42] was ≥ 16 µg/mL. The MIC [43] was ≥ 16 µg/mL, the MIC [44] was 8 µg/mL (≈ 17.1 µM) and the MIC [45] was ≥ 16 µg/mL. The MIC [46] was 1 µg/mL (≈ 2.14 µM), the MIC [47] was ≥ 16 µg/mL and the MIC [48] was ≥ 16 µg/mL. The MIC [49] was 1 µg/mL (≈ 2.14 µM), the MIC [50] was 1 µg/mL (≈ 2.14 µM) and the MIC [52] was 1 µg/mL (≈ 2.14 µM). The MIC [51] was ≥ 16 µg/mL.
